Most compounds without a hit are left out; they make up all but 2.5% or so of the library.
SENP6 inh – blocks the human protease SENP6 | Q9GZR1 | Recombinant SENP6 catalytic domain, aminoluciferin luminescence | inhibition, % at 10 µM | 330,000 tested, 1.8% active;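 active means inhibition above about 50% at the single tested dose, limit read from the data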;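 further: plate controls were DMSO wells with enzyme for no effect and DMSO wells lacking enzyme for full effect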
SENP7 inh – blocks the human protease SENP7; inhibition, % at 5 µM; 330,000 tested, 1.5% active; Q9BQF6; AID 434973; recombinant SENP7, Z-RLRGG-aminoluciferin luminescence, 40 min;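 active means inhibition above about 50% at the single test dose, limit read from the data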;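 further: plate controls were DMSO with enzyme for no effect and no enzyme buffer wells for full effect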
SENP8 block-1 – SENP8 protease inhibition. Q96LD8. purified SENP8, Z-RLRGG-aminoluciferin cleavage, luminescence. inhibition, % at 10 µM. 330,000 tested, 1.2% active; in the data active means inhibition above about 50%
Target sequence (Q96LD8 whole entry, looked up): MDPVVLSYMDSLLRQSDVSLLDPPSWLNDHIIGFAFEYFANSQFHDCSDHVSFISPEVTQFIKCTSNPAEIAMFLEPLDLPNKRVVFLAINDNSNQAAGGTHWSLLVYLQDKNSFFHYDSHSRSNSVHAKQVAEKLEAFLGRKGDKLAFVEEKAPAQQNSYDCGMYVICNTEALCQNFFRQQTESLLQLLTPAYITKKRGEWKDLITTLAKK
SENP1 FRET inh – blocks the human SENP1 SUMO protease catalytic domain | Q9P0U3 | recombinant SENP1 catalytic domain, CyPet-SUMO1-YPet FRET cleavage | inhibition, % at 10 µM | 360,000 tested, 0.21% active | AID 624204;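 active means inhibition at least 30% at 10 µM, raw YFP signal under a set limit, fluorescence ratio 0.5 to 1.5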;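 further: 0% = enzyme with DMSO and 100% = no enzyme wells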
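Material: hSENP1 catalytic domain, recombinant; medium: Tris pH 8 with BME, BSA, NP40 and catalase; compound: single concentration of 10 µM compound, 0.5% DMSO final; technique: FRET read of cyan and yellow fluorescence; timing: 50 min enzyme reaction, room temperature, light-protected; reagent: SFCypet-SUMO1-SFYpet substrate at 25 nM; control set: no-enzyme low, enzyme-DMSO high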
SENP8 block-2 – inhibitors of human SENP8 protease | recombinant SENP8, Nedd8 substrate fluorescence | inhibition, % at 20 µM | 360,000 tested, 0.64% active | AID 602440; in the data active means inhibition mostly above about 40%, no sharp cut-off; inactive means mostly below about 27%
SENP8 confirm – confirmation of human SENP8 protease inhibitors; 6,200 tested, 40% active; shares compounds with SENP7 inh; AID 488912; inhibition, % at 12.5 µM; Recombinant SENP8, Z-RLRGG-aminoluciferin luminescence, 60 min;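 active means mean inhibition across replicates above about 50%, limit read from the data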
SENP6 conf – confirmation of human SENP6 protease inhibitors | shares compounds with SENP7 inh | recombinant SENP6, Z-RLRGG-aminoluciferin luminescence | inhibition, % at 12.5 µM | 6,200 tested, 58% active | AID 488915
SENP7 confirm – human SENP7 inhibition, confirmed. 6,200 tested, 69% active. recombinant SENP7, Z-RLRGG-aminoluciferin luminescence, 40 min. inhibition, % at 12.5 µM. shares compounds with SENP7 inh
Casp3 select – caspase-3 inhibition (SENP selectivity assay) | shares compounds with SENP7 inh | purified caspase-3, Z-DEVD-aminoluciferin luminescence, 60 min | inhibition, % at 12.5 µM | 6,200 tested, 60% active;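 active means mean inhibition above about 50%, limit read from the data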;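 further: plate controls were enzyme with DMSO for no effect and wells without caspase-3 for full effect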
Target sequence (P42574 28-227 limits assumed): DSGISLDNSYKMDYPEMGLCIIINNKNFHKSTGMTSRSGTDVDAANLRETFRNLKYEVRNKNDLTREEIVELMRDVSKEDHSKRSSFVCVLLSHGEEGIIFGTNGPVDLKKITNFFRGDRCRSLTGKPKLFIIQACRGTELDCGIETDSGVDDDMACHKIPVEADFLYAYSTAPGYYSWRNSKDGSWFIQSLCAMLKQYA
SENP luc ctr – counter-screen for SENP inhibitors: luminescence interference; shares compounds with SENP7 inh; Pre-incubated SENP8/Z-RLRGG-aminoluciferin, luciferase luminescence interference; inhibition, % at 12.5 µM; 6,200 tested, 39% active;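 active means mean inhibition above about 50% when retested at one dose, limit read from the data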;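 further: plate controls were DMSO wells with completed reaction for no effect and substrate without enzyme for full effect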
Starred values were filed as active, the others as inactive; i = inactive; x = no result given.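 How the source made its calls, unless noted: active means mean inhibition above about 50% in the one-dose retest (limit read from the data); inactive means the rest.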

SMILES	SENP6 inh	SENP7 inh	SENP8 block-1	SENP1 FRET inh	SENP8 block-2	SENP8 confirm	SENP6 conf	SENP7 confirm	Casp3 select	SENP luc ctr
Cc1ccc(S(=O)(=O)NC(CCC(N)=O)C(=O)NCc2ccc3c(c2)OCO3)c(C)c1 (centres undefined)	1	-9	-11	2	6	x	x	x	x	x
COc1cc(NC(=O)c2sc(C)nc2C)c(OC)cc1NC(=O)c1ccccc1	-3	-6	-2	-9	-4	x	x	x	x	x
CCOC(=O)C1=C(C)NC(C)=C(C(=O)OCC)C1C(=O)OCC(=O)NC1(C#N)CCCCC1	-13	-6	-4	-6	i	x	x	x	x	x
COc1cc(NC(=O)/C=C/c2ccccc2[N+](=O)[O-])cc(OC)c1	73*	63*	55*	1	14	11	8	-3	0	0
O=C(Nc1ccc(Cl)cc1)C1=Cc2ccccc2OC1	66*	45	45	-2	-19	53*	62*	87*	35	34
CCOC(=O)c1sc(NC(=O)c2cccs2)cc1C	83*	91*	66*	2	-52	28	75*	98*	81*	10
CCN(CC(=O)c1c(N)n(C)c(=O)n(C)c1=O)c1cccc2ccccc12	84*	29	54*	-18	-279	12	12	7	-4	-3
O=C(/C=C/Nc1ccc(F)cc1)c1ccco1	83*	69*	74*	-50	-336	84*	82*	96*	89*	79*
COc1ccc2c(c1OC)C(=O)OC2Nc1nc(-c2cc3cc([N+](=O)[O-])ccc3oc2=O)cs1 (centres undefined)	60*	65*	52*	5	11	-7	-9	2	22	5
Oc1cccc(C=Nc2cccc3ccccc23)c1O	54*	17	36	-44	-314	17	22	9	40	-6
O=C(NC1CC2CCCC(C1)N2C(=O)Nc1ccccc1Cl)C1CC1 (centres undefined)	-26	-4	6	1	8	x	x	x	x	x
CC1CCN(CCc2nc3cc(NC(=O)COc4ccc([N+](=O)[O-])cc4)ccc3n2C)CC1	-11	-17	-9	1	13	x	x	x	x	x
O=C(CCN1C(=O)/C(=C\c2cccc(Br)c2)SC1=S)N1CCOCC1	3	-8	-5	2	12	x	x	x	x	x
COc1cccc(CNc2cccc3cccnc23)c1O	79*	66*	80*	-10	33	-6	11	16	2	14
Cn1cc(Br)c(C(=O)Nc2ncc(Br)s2)n1	28	70*	-9	-2	-23	-6	-2	-3	16	-1
CC(C)C[C@H](NC(=O)/C=C/[C@H]1O[C@@H](n2ccc(=O)[nH]c2=O)[C@H](O)[C@@H]1O)C(=O)O	x	x	x	0	21	x	x	x	x	x
CCNC(=O)Nc1ccc(-n2nc(C)c(C(=O)OCC)c2C)nc1	-11	1	-4	0	3	x	x	x	x	x
C=CCn1c(=O)c(C(=O)Nc2ccccc2S(N)(=O)=O)c(O)c2ccccc21	-8	1	-3	1	-119	x	x	x	x	x
Cc1ccc2oc(-c3cccc(NC(=S)NC(=O)c4cccs4)c3)nc2c1	45	11	6	1	-230	x	x	x	x	x
COC(=O)Nc1nnc(-c2ccc(OC)cc2)s1	68*	75*	49	-2	-329	50*	55*	85*	85*	52*
C=CCCCCCCCCC(=O)NNC1CC(=O)N(c2ccccc2)C1=O (centres undefined)	-7	-2	-9	2	12	x	x	x	x	x
Cc1ccc([C@@H]2C[C@H]3CN(Cc4cccc(Cl)c4)C(=O)[C@]34CCCN24)o1	64*	-5	4	1	1	-14	-11	-11	-6	-11
CCn1nccc1NC(=O)c1csc([C@H]2C[C@H](O)[C@@H](CO)O2)n1	x	x	x	-2	18	x	x	x	x	x
O=C(CCc1ccccc1)c1ccc2c(c1)OCCCO2	58*	42	21	3	14	42	42	76*	38	37
